Key:
SR = experiment: Cytotoxicity against human SR cells after 48 hrs by SRB assay; format: functional; conditions: read-out: GI50
Method in brief: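 NCI 60-cell-line five-dose screen. Cells were grown in 1640 medium with 5% fetal calf serum and 2 mM L-glutamine, with inoculum density set by cell line, and pre-incubated 24 h. Compound in DMSO was added at 10^-4 to 10^-8 M (10-fold steps) with 48 h continuous exposure. Growth was read by SRB protein assay, and GI50, TGI and LC50 were derived from dose-response.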

NCI-H522 = experiment: Cytotoxicity against human NCI-H522 cells after 48 hrs by SRB assay; format: functional; conditions: NCI-H522, 48 h, read-out: GI50
Method in brief: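 NCI five-dose screen on the ~60-line human tumor panel. Cells grown in RPMI-1640 with 5% fetal calf serum and 2 mM L-glutamine, seeded at line-dependent density and preincubated 24 h. Compound added from DMSO at 10-fold dilutions from 10^-4 to 10^-8 M, continuous exposure 48 h. Growth read by sulforhodamine B protein stain. GI50, TGI and LC50 derived per line.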

Question: What does the source list for O=c1[nH]cc(F)c(=O)[nH]1 [FLUOROURACIL]?
Answer: GI50 (SR): 0.0238 µM; GI50 (NCI-H522): 7.28 µM

Reference: ChEMBL document CHEMBL1944532, “Synthesis and evaluation of anticancer activity of some novel 6-aryl-2-(p-sulfamylphenyl)-pyridazin-3(2H)-ones” (Eur J Med Chem, 2012)
